High-throughput results from PubChem.
In the library only some 1.9% were active in any assay of this set; here they are far more common.
CHRM4 agonist = agonists of human muscarinic M4 receptor (CHRM4) | 0.14% of 360,000 active | P08173 | CHO-K1 hM4/Gqi5, Fluo-8 calcium fluorescence; vehicle 0%, full acetylcholine response 100% | activation, % at 3 µM;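 active means activation above the run mean over all test wells plus 3 SD, cut at about 32% in these data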;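 further: peak over basal fluorescence ratio per well then scaled between controls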
CHRM4 antagonist = antagonists of human muscarinic M4 receptor (CHRM4) | CHO-hM4 cells, ACh EC80, Fluo-8 calcium fluorescence | 0.73% of 360,000 active | inhibition, % at 3 µM | P08173;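 active means inhibition above its plate's cutoff, the mean inhibition of sample wells plus 3 SD, cut at about 27% in these data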
M4 PAM = CHRM4 positive allosteric modulation | CHO-K1 hM4/Gqi5, Fluo-8 calcium fluorescence, ACh EC20; 0% = ACh EC20, 100% = maximal ACh | AID 624126 | activation, % at 3 µM | P08173 | 0.4% of 360,000 active;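 active means activation above its plate's cutoff, the mean activation of sample wells plus 3 SD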
M5 ag = CHRM5 agonism in calcium assay. P08912. AID 624037. 0.19% of 360,000 active. CHO-K1 hM5 cells, Fluo-8 calcium fluorescence; 0% DMSO wells, 100% maximal acetylcholine response. activation, % at 3 µM;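 active means activation above the run's mean over test compounds plus 3 SD, cut at about 23% in these data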;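 further: signal is peak over basal fluorescence ratio across the kinetic read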
Target sequence (P08912 whole entry, looked up): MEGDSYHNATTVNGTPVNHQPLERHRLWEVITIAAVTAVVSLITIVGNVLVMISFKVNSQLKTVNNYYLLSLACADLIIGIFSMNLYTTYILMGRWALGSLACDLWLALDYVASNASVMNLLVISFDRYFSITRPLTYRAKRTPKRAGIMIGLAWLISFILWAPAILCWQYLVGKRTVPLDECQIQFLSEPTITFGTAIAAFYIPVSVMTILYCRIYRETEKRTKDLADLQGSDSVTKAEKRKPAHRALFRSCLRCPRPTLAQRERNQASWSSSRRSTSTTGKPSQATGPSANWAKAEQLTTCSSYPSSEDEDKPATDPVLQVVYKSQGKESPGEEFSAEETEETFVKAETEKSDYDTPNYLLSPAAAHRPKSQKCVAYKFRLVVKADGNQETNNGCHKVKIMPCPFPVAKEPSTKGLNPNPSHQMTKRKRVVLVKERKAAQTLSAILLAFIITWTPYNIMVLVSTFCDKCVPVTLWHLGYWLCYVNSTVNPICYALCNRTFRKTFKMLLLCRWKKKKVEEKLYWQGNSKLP
M5 antag = blocks acetylcholine activation of human M5 receptor | CHO-hM5 cells, Fluo-8 calcium fluorescence, ACh EC80 | P08912 | 0.59% of 360,000 active | AID 624040 | inhibition, % at 3 µM;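 active means inhibition above a per-plate cutoff, the mean of that plate's test compounds plus 3 SD, cut at about 27% in these data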
CHRM5 PAM = potentiates acetylcholine response at human M5 receptor; activation, % at 3 µM; 0.3% of 360,000 active; CHO-K1 hM5, Fluo-8 calcium, ACh EC20 PAM; 0% = ACh EC20, 100% = ACh EC100;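 active means activation above the run cutoff, the mean activation of all test compounds plus 3 SD, cut at about 18% in these data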
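system = human M5 receptor in CHO-K1 cells | reagent = EC20 acetylcholine as agonist stimulus | compound dosing = single-point, 3 µM nominal | incubation = Fluo-8 loading 80 min at 37 °C plus 30 min room temperature | detection = Fluo-8 calcium dye fluorescence, kinetic read | benchmarks = low control EC20 acetylcholine (0%), high control EC100 acetylcholine (100%)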
Numbers stand for hits; - = inactive; ! = a repeat was not active.

SMILES	CHRM4 agonist	CHRM4 antagonist	M4 PAM	M5 ag	M5 antag	CHRM5 PAM
O=C(c1ccco1)N1CCN(Cc2cc(=O)c(OCc3ccc([N+](=O)[O-])cc3)co2)CC1	-	30.8	-	-	-	-
CCc1ccc2c(c1)NC(=O)C2(C)Cc1ccccc1Cl (stereo unspecified)	-	-	-	-	-	-
COc1ccc(S(=O)(=O)N2CC3CCCN3c3ccc(C(F)(F)F)cc32)cc1 (stereo unspecified)	-	29.8	-	-	-	-
CCCN(C#N)c1nc(NCC)nc(NC(C)C)n1	-	-	-	-	53.2	-
CN1CCC(=O)N([C@H](CN=[N+]=[N-])Cc2ccccc2)CC1	-	-	-	-	-	-
Nc1c(C(=O)O)sc2nc(-c3ccccc3)cc(-c3ccc(Cl)cc3)c12	-	-	-	-	-	-
Cc1ccccc1C[n+]1cccc2ccccc21	-	-	-	-	-	-
O=C(CCCOc1ccccc1)Nc1nccs1	-	-	-	-	-	-
COc1ccc(CCNC(=O)c2cc(-c3cc(C)cc(C)c3O)n[nH]2)cc1OC	-	39	-	-	-	-
CC(=O)Nc1cccc(-c2csc(C(O)c3ccccc3)n2)c1 (stereo unspecified)	-	-	-	-	-	-
Cc1ccc(S(=O)(=O)N2CCOCC2)cc1NC(=O)COC(=O)C1CCC1	-	-	-	-	-	-
Nc1cc2c(cc1Cl)N(Cc1ccccc1)C(=O)CO2	-	-	-	-	-	-
CCN(CC)c1ccc(/C=C/c2cc(-c3ccccc3)c3ccccc3n2)cc1	-	31	-	-	-	-
OC[C@@H]1CN(Cc2ccc(F)cc2)C[C@H](n2cnc3c(NCc4ccncc4)ncnc32)O1	-	-	-	-	-	-
CCSc1nnc(NC(=O)NC(CC)(C(F)(F)F)C(F)(F)F)s1	-	-	-	-	31	-
CN(C)c1ccc(-c2csc(C(O)c3ccc(F)c(F)c3)n2)cc1 (stereo unspecified)	101.7	45.6	-	50.0	37.2	-
O=C1c2ccccc2C(=O)N1CC#CCN1CCN(C(c2ccccc2)c2ccccc2)CC1	-	-	-	-	-	-
CC(C)(C)c1cc(-c2nc(N)nc(N)n2)c(O)c(C(C)(C)C)c1	-	-	-	-	-	24
O=c1c(O)c(-c2cccs2)oc2ccc(Cl)cc12	344	32	-	66	31	-
O=C(C[n+]1ccccc1)N1c2ccccc2Sc2ccccc21	-	99	-	-	98	-
COc1cccc(C(=O)O/N=C(\N)CS(=O)(=O)c2ccccc2)c1	-	-	-	-	-	-
CC(=O)N/C(=C\c1ccc(C)o1)C(=O)NCc1ccccc1	-	-	-	-	-	-
CCN(CC(=O)Nc1cc(Cl)ccc1C)C(=O)C1CCN(c2ncnc3sc(C)c(C)c23)CC1	-	-	-	-	27.3	-
COc1ccc(OC)c(S(=O)(=O)NC(N)=NCCc2ccccc2)c1	-	-	-	-	-	-
COc1cc(/C=C/C(=O)OC(C)C(=O)Nc2c(C)n(C)n(-c3ccccc3)c2=O)ccc1O (stereo unspecified)	-	-	-	-	-	-
SMILES	CHRM4 agonist	CHRM4 antagonist	M4 PAM	M5 ag	M5 antag	CHRM5 PAM
CCCC(=O)N1CCC1(C)C(=O)Nc1cc(OC)c(OC)c(OC)c1 (stereo unspecified)	-	-	-	-	-	-
CC(C)c1ccc(-n2c(-c3ccccc3)c[n+]3c2CCc2ccccc2-3)cc1	-	29	-	-	29	-
Oc1ccc(Nc2nc(-c3ccccc3)nc3ccccc23)cc1	-	-	-	-	-	-
COCCN(C(=O)CNC(=O)c1ccco1)C(C(=O)NC1CCCC1)c1cccc(OC)c1 (stereo unspecified)	-	-	-	-	-	-
COc1cccc(OCC(=O)Nc2ccncc2)c1	-	-	-	-	-	-
CC(C)(C)OC(=O)N[C@@H](Cc1ccccc1)c1nnc(SCC(N)=O)o1	-	-	-	-	-	-
Cc1cc(/C=C2/SC(=S)N(c3ccc([N+](=O)[O-])cc3)C2=O)c(C)n1-c1cccnc1	-	-	-	-	-	-
N#C/C(=C/c1ccc(-c2ccc(S(N)(=O)=O)cc2)o1)c1nc2ccccc2s1	-	26.5	-	32.4	47.6	-
Cc1cccc(C(=O)Nc2ccccc2C(=O)OCC(=O)Nc2ccc(C#N)cc2)c1	-	-	-	-	27.8	-
CC1=C(C)CC(C(=O)NC2CCCC2)C(C(=O)O)C1 (stereo unspecified)	-	-	-	-	-	-
CCC(CC)c1nnc(NC(=O)CCc2ccccc2)s1	-	-	15	-	-	-
CCOC(=O)c1ccc(-c2ccc(-c3cc(=O)oc4cc(OC)c(OC)c(OC)c34)cc2)cc1	-	-	-	-	-	-
CN(C)c1ccc(C(=O)/C=C/c2cccnc2)cc1	-	-	-	-	-	-
O=C(NCc1ccccc1)c1cc(C2CCCCN2C(=O)c2ccc(Cl)cc2)on1 (stereo unspecified)	-	-	-	-	-	-
O=C(NCCCN1CCOCC1)C1CCN(S(=O)(=O)c2ccccc2)CC1	-	-	-	-	-	-
COc1ccccc1-c1sc2cc3c(cc2c1-c1ccc(OCCN2CCCCC2)cc1)OCO3	-	34.8	-	-	-	-
CCOc1ccc2[nH]c(C)c(CN3CCCCCC3)c(=O)c2c1	-	-	-	-	-	-
COc1ccccc1CCNC(=O)Cn1c(=O)oc2ccccc21	-	-	-	-	40	-
CN(C)CCOC1(Cc2ccc(F)cc2)CCC(C(C)(C)C)CC1 (stereo unspecified)	-	-	-	-	-	19
O=C1C=CC2C3C(=O)N(c4ccccc4)C(=O)C3C1N2Cc1ccccc1 (stereo unspecified)	-	31	-	-	-	-
CN(C)c1ccc(/C=C/c2ccc3ccccc3n2)cc1	-	-	-	-	-	-
CCOC(=O)C1CCCN(S(=O)(=O)c2ccc(S(=O)(=O)N(CC)CC)cc2)C1 (stereo unspecified)	-	-	-	-	33.0	-
COc1cc(/C=C2/SC(=S)N(Cc3ccccc3)C2=O)cc(Cl)c1O	-	-	-	-	33	-
Cn1c(SCc2c(Cl)cccc2Cl)nnc1-c1ccc2nonc2c1	-	-	26	-	-	-
O=C(CCN1CCN(Cc2ccccc2)CC1)Nc1ccc(OCc2ccccc2)cc1	-	54	-	-	-	-
Cc1ccc([N+](=O)[O-])c(OCCN2CCCCCC2)c1	-	-	-	-	-	-
Cc1cc(/C=N/n2cnnc2)c(C)n1-c1ccc(OCc2ccc(Cl)cc2)cc1	-	30.2	-	-	-	-
COc1cc(NC(=O)c2ccc(F)cc2)c(OC)cc1Cl	-	-	-	-	-	-
CCN(CC)C(=O)C1CCN(Cc2ccc(Br)cc2)CC1	-	31.7	-	-	-	-
CCN(CC)CC#CCC(O)(c1ccccc1)c1ccccc1	-	32.4	-	-	28.9	-
